# Compound activity deposited in PubChem by Johns Hopkins Ion Channel Center.
# KCNK9 inh – KCNK9 potassium channel inhibitors, primary screen, HEK293 cells, thallium flux; FluxOR thallium flux fluorescence; stronger effect = lower value; B-score at 10 µM; actives 1.2% (n = 310,000);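 active = ratio B-score over 3 SD below the library mean, with starting fluorescence within 5 SD of its mean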;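 also: negative B-score means less thallium flux so channel inhibition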
# KCNQ1 pot – potentiators or activators of KCNQ1 channel, primary screen, cell-based, thallium flux, high-throughput | B-score at 10 µM | CHO-K1 KCNQ1, thallium flux FluxOR fluorescence; stronger effect = higher value | actives 0.35% (n = 310,000);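 active = fluorescence ratio B-score, a plate-corrected score, at least three library SD, with initial intensity B-score within 5 SD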
#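 System: CHO-K1 cells stably expressing KCNQ1 / Medium: assay buffer for compound exposure, DMSO matched across wells / Reagent: thallium- and potassium-containing depolarizing buffer / Compound: one concentration, matched DMSO / Incubation: 20 min compound pretreatment at room temperature / Measured by: kinetic FluxOR fluorescence, 10 s baseline plus 110 s post-stimulus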
# hERG protect – hERG rescue from dofetilide block, primary screen, cell-based, CHO-hERG, FluxOR thallium flux, dofetilide IC70. Voltage-gated inwardly rectifying potassium channel KCNH2 (Homo sapiens), Q12809. dofetilide IC70 present. activation (rescue from dofetilide block), less the hit threshold, % at 10 µM. actives 0.51% (n = 310,000). AID 1511, 2009;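 active = activation above the mean of controls blocked by dofetilide plus 5 SD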;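 also: thallium influx through hERG after potassium depolarization seen as dye fluorescence rise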
# Target sequence (Q12809 whole entry, looked up): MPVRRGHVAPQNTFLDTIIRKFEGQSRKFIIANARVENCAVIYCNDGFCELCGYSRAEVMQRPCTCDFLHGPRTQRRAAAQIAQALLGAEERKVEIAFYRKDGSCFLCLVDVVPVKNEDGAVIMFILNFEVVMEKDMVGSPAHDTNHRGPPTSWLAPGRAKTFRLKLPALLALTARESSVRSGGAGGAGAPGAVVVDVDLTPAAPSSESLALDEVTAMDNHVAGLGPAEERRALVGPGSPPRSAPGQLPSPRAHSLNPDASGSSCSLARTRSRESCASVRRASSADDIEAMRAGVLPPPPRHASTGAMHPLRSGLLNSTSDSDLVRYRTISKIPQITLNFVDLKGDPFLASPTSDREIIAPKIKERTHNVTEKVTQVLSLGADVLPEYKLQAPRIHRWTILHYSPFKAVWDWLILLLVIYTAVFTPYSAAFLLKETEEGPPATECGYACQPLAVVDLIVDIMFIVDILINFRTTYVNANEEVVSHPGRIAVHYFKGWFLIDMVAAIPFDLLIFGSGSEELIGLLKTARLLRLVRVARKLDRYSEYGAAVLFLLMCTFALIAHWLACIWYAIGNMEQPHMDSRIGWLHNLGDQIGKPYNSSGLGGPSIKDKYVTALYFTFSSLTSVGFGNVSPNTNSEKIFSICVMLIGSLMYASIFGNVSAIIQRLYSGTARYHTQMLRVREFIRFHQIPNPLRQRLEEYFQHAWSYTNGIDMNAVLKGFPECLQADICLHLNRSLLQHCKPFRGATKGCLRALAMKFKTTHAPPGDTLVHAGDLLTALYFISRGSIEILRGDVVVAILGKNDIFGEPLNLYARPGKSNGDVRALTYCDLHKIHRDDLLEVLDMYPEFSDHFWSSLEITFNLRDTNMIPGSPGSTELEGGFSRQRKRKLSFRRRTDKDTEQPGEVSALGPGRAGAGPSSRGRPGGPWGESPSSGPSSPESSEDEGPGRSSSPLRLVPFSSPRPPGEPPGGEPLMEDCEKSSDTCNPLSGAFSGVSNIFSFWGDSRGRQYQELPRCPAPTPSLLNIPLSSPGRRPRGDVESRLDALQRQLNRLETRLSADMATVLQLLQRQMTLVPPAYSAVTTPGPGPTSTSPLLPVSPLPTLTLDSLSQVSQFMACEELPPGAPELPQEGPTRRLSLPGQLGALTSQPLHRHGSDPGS
# KCNQ1 inh – inhibitors of human KCNQ1 channel, primary screen, cell-based, thallium flux, high-throughput; B-score at 10 µM; Potassium voltage-gated channel subfamily KQT member 1 (Homo sapiens), P51787; AID 2642, 2010; actives 1.3% (n = 310,000); CHO-K1 KCNQ1, FluxOR thallium flux fluorescence; stronger effect = higher value;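 active = compounds whose thallium flux B-score, printed positive for inhibition, exceeds three library SD while starting fluorescence stays within three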;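 also: channel opened by potassium depolarization with thallium stimulus after 20 min compound exposure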
# KCNK3 block – human KCNK3 channel inhibitors, primary screen, CHO cells, FluxOR thallium flux, B-score; Potassium channel subfamily K member 3 (Homo sapiens), O14649; FluxOR fluorescence; stronger effect = lower value; B-score at 10 µM; actives 0.84% (n = 340,000);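 active = B-score under library mean minus 4 SD, starting fluorescence ratio at most library mean plus 5 SD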;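 also: more negative B-score means stronger inhibition of thallium flux through KCNK3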
# KCNK9 inh conf – KCNK9 potassium channel inhibitors, confirmation, HEK293 cells, thallium flux, duplicate | FluxOR thallium flux fluorescence | shares compounds with KCNK9 inh | actives 43% (n = 4,900) | AID 492992, 2010 | inhibition, % at 10 µM;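 active = thallium signal inhibited by more than 5 SD of the compound-free buffer control wells, on both duplicate plates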;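 also: 0% = assay buffer control wells without compound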
# Kir2-1 spec – mouse Kir2.1 channel inhibition, confirmation, selectivity assay for KCNK9 modulator project, cell-based, HEK293, thallium flux | shares compounds with KCNK9 inh | Kir2.1 cells, FluxOR thallium flux fluorescence | inhibition, % at 10 µM | actives 4% (n = 4,900) | AID 492993, 2010;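 active = thallium signal drop more than 5 SD beyond the mean of the no-compound control wells, seen in both duplicate plates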;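 also: signal is fluorescence rise after thallium addition divided by baseline fluorescence; plate controls were assay buffer only for no effect and full block by chlorpromazine control for full effect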
# KCNK9 uninduced – thallium flux in non-induced HEK293 cells, confirmation, counter-screen for KCNK9 inhibitor project, cell-based, second counter screen, non-induced KCNK9-HEK293; shares compounds with KCNK9 inh; FluxOR thallium flux; inhibition, % at 10 µM; actives 40% (n = 4,900); AID 492997, 2010;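 active = thallium signal drop beyond 5 SD of the untreated control mean, on both duplicate plates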;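 also: plate controls were buffer only IC0 wells for no effect and SID17386958 at its maximal inhibitory level for full effect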
# Active calls of the source: *; i = inactive; · = no result given. Only some compounds are listed: those with a hit (about 3.1% of all), similar ones and a draw of the others.
SMILES,KCNK9 inh,KCNQ1 pot,hERG protect,KCNQ1 inh,KCNK3 block,KCNK9 inh conf,Kir2-1 spec,KCNK9 uninduced
CC(CCc1ccccc1)NC(=O)COC(=O)C1CCC(C(C)(C)C)CC1 (centres undefined),i,i,-10,i,i,i,i,i
Cc1ccc2nc(-c3ccncc3)cc(-c3ccccc3)c2c1,i,i,-11,i,i,·,·,·
C=CCCC(=O)N1C[C@H]2CON(C)[C@H]2C[C@H]1c1cccc(Br)c1,·,·,·,·,i,·,·,·
C=CCOc1ccc(/C=C/C(=O)OCC(=O)Nc2c(C)n(C)n(-c3ccccc3)c2=O)cc1,i,i,-9,i,i,·,·,·
Cc1cc(C(=O)CSc2nnnn2-c2ccc(O)cc2)c(C)n1Cc1ccc2c(c1)OCO2,-9.8*,i,-7,i,i,28%*,i,i
CCOC(=O)C1=C(C)N=C2SC(C)C(=O)N2C1c1ccc(OC(C)=O)c(OC)c1 (centres undefined),-15*,i,-7,i,i,63%*,i,34%*
COc1cccc(CC2(CO)CCCN(Cc3ccccc3Cl)C2)c1 (centres undefined),i,i,-5,i,i,·,·,·
Cc1cc2nc3c(=O)n(CCc4ccccc4)c(=O)[nH]c3nc2cc1N,i,i,-12,i,i,·,·,·
CC[C@]12c3[nH]c4cc(CCC(=O)N(C)C)ccc4c3CCN1C(=O)[C@@H](CC(=O)NCCc1ccccn1)C[C@@H]2C(=O)N1CCN(C(=O)C2CC2)CC1,·,·,·,·,i,·,·,·
CC(C)N(Cc1ccccc1)S(=O)(=O)c1cccs1,-8.5*,i,-3,i,-11*,40%*,i,37%*
Cc1cc(C(=O)CSc2nc(N)cc(N)n2)c(C)n1CC1CCCO1 (centres undefined),·,·,·,·,i,·,·,·
COC(=O)c1ccc(N2CCCCC2)c(NS(=O)(=O)c2ccc(C)cc2)c1,i,i,-6,i,i,·,·,·
COc1ccc2oc(C(=O)Nc3ccc(N4CCOCC4)cc3)c(C)c2c1,i,i,-13,i,i,·,·,·
CCC1=NN2C(=N)/C(=C\c3cccn3-c3cccc(Cl)c3)C(=O)N=C2S1,i,i,-5,i,i,i,i,i
CCCCCCCOC(=O)C[N+](C)(C)CCOC1CC2CCC1(C)C2(C)C (centres undefined),-11*,i,-25,13*,i,54%*,73%*,22%*
Cc1cccc(NC(=S)N/N=C2/CCCCc3ccccc32)c1,i,i,5.8*,i,i,i,i,i
O=C(NCC1CC1)C1(C(F)(F)F)CC(CCc2ccccc2)CCCO1 (centres undefined),i,i,-8,i,i,i,i,i
CCOc1ccc(N2CC(C(=O)Nc3ccc4c(c3)OCO4)CC2=O)cc1 (centres undefined),i,i,-11,i,i,i,i,i
CCOc1ccccc1-c1cc(C(=O)N/N=C/c2cccnc2)c2ccccc2n1,i,i,-6,i,i,·,·,·
Cc1cc2ccc3ccccc3c2cc1CN(C)C,i,i,-3,i,i,i,66%*,i
CC(=O)OC1CC(C)(C)N(OC(=O)CCCN2C(=O)c3ccccc3C2=O)C(C)(C)C1,i,i,-6,i,i,i,i,i
O=C(Nc1ccc(N2CCOCC2)cc1)c1cccc2c(Br)cccc12,i,i,-7,i,i,·,·,·
COc1ccc(C(=O)n2cnc3ccccc32)cc1[N+](=O)[O-],i,i,-1,i,i,·,·,·
CCOc1ccccc1N1CCN(S(=O)(=O)c2ccc(Cl)s2)CC1,i,i,-7,i,i,i,i,i
Cc1ccc(SCCN2CCN(CCc3ccccc3)CCC2=O)cc1,i,i,-11,i,i,i,i,i
SMILES,KCNK9 inh,KCNQ1 pot,hERG protect,KCNQ1 inh,KCNK3 block,KCNK9 inh conf,Kir2-1 spec,KCNK9 uninduced
Cc1ccc2c(c1)N(CCCC(=O)NCCC1=CCCCC1)C(=O)CO2,i,i,-7,i,i,i,i,i
NS(=O)(=O)c1ccc(CCNC(=O)c2ccc(NS(=O)(=O)c3ccc4[nH]c(=O)[nH]c4c3)cc2)cc1,i,i,-8,i,i,·,·,·
O=C(CNC(c1ccccc1)c1ccccc1)Nc1ccccc1-c1ccccc1,-12*,i,-14,i,i,26%*,i,42%*
O=C(/C=C/c1ccc(Cl)cc1Cl)OCC(=O)N1CCCC1,·,·,·,·,i,·,·,·
CN(C)C(=N)c1n[nH]nc1SCc1ccc(Cl)c(Cl)c1,i,i,-11,i,i,·,·,·
CCN(CC)c1ccc(/C=N/N2CCN(Cc3ccc(C)cc3)CC2)c(O)c1,i,i,-5,i,i,i,i,i
Cc1cccc(/C=C2/C(=O)/C(=C/c3ccccc3C)C3CCC2N3C)c1 (centres undefined),i,i,-8,i,i,i,i,i
Cc1ccc(OCC(=O)NNC(=O)C2CC(=O)N(c3ccc4c(c3)OCCO4)C2)cc1 (centres undefined),i,i,-19,i,i,·,·,·
CCn1nc(C)c(/C=N/NC(=O)c2ccc3c(c2)c(C)c(C)n3Cc2ccccc2)c1C,-15*,i,-1,i,i,54%*,i,28%*
C#Cc1cccc(C(=O)N2CCCC(C(=O)c3ccc(OC)cc3C)C2)c1 (centres undefined),i,i,-12,i,i,i,i,i
CCn1c(C)nc2cc(C(=O)NNC(=O)c3ccc(C)cc3)ccc21,·,·,·,·,i,·,·,·
COc1ccc(Cn2nc(-c3ccccc3)c(N3CCCCC3)cc2=O)cc1,-17*,i,-15,7*,i,i,i,28%*
CCNC(=S)NNC(=O)c1csc2c1CCC(C)C2 (centres undefined),i,i,-6,i,i,·,·,·
COc1ccccc1/C=C/CN1CCN(c2ccccc2)CC1,i,i,-6,i,i,i,i,i
CCCOC1CCCN(Cc2nc(-c3cnccn3)no2)C1 (centres undefined),i,i,-17,i,i,·,·,·
Cc1cccc(NC(=S)N/N=C(\c2ccccc2)C(C)C)c1,i,i,-3,i,i,i,i,i
